The record followed here is ChEMBL document CHEMBL2163205 (J Med Chem, 2012).

In brackets after ≈: the same amount, converted by molar mass.

One series deals with T1, Cathepsin K (Homo sapiens, UniProt P43235).
T1 sequence (P43235 whole entry): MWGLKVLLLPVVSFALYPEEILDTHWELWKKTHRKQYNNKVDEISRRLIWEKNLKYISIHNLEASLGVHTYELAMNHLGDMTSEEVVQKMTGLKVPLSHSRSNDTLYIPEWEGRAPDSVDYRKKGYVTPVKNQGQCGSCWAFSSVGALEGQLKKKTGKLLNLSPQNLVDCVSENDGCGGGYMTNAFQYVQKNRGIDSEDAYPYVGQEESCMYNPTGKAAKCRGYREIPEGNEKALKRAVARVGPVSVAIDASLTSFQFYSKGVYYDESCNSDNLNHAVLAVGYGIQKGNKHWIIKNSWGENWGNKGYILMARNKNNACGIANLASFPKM
In words: Inhibition of human recombinant CatK assessed as suppression of enzyme-mediated Z-Phe-Arg-AMC cleavage incubated for 1 hrs by QFRET assay.

The next series concerns the target Procathepsin L (Homo sapiens, UniProt P07711). Description: Inhibition of human recombinant CatL assessed as suppression of enzyme-mediated Z-Phe-Arg-AMC cleavage by QFRET assay. The method, boiled down:
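Recombinant human Cat L at 0.1 nM final was preincubated with compound for 30 min, then Z-Phe-Arg-AMC (10 μM final) was added. QFRET cleavage was run 1 h at room temperature and stopped with acetic acid. Fluorescence read at ex 360/em 425 nm; IC50 by variable-slope nonlinear regression.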

The next series addresses Cathepsin S (Homo sapiens, UniProt P25774). In words: Inhibition of human recombinant CatS assessed as suppression of enzyme-mediated Z-Val-Val-Arg-AMC cleavage by QFRET assay. In short, it runs like this:
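Recombinant human Cat S at 0.5 nM final was preincubated with compound for 30 min at room temperature. Z-Val-Val-Arg-AMC (100 μM final) was added in potassium phosphate buffer, pH 6.4, incubated 1 h, then stopped with acetic acid. AMC fluorescence read at ex 360/em 425 nm; IC50 by nonlinear regression.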

The target of a further series is Cathepsin B (Homo sapiens, UniProt P07858). Description: Inhibition of human recombinant CatB assessed as suppression of enzyme-mediated Z-Arg-Arg-AMC cleavage by QFRET assay. In short, it runs like this:
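Recombinant human Cat B at 0.5 nM final was preincubated with compound for 30 min at room temperature. Z-Arg-Arg-AMC (100 μM final) was added in potassium phosphate buffer, pH 6.4, incubated 1 h, then stopped with acetic acid. Fluorescence read at ex 360/em 425 nm with background correction; IC50 by nonlinear regression.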

A short description of series [1]: Lipophilicity, log D of the compound at pH 7.4. The note with it: buffer.
The nature of series [2]: Intrinsic clearance in human liver microsomes assessed as metabolic turnover.
A short description of series [3]: Aqueous solubility of the compound at pH 7.4. The conditions noted are these: buffer.
Series [4] in a line: Intrinsic clearance in rat liver microsomes assessed as metabolic turnover.
Series [5] in a line: Intrinsic clearance in rat hepatocytes assessed as metabolic turnover measured per 10^6 cells. The note with it: read-out: […]. In kind it is ADME, cell-based, Hepatocyte. In short, it runs like this:
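Intrinsic clearance from in vitro hepatocyte incubation, expressed in μL/min/10⁶ cells. Each value is the mean of at least n = 2 experiments.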

Sequence of Cathepsin S (P25774 whole entry): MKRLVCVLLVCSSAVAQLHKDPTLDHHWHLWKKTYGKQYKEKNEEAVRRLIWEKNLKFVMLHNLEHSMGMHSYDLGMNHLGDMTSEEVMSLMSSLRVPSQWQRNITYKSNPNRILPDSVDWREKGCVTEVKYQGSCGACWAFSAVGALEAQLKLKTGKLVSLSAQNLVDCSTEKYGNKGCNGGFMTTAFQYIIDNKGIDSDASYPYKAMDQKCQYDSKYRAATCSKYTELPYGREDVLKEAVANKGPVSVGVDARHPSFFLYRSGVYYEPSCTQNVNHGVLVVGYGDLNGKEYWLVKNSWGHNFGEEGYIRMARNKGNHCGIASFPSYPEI
Sequence of Procathepsin L (P07711 whole entry): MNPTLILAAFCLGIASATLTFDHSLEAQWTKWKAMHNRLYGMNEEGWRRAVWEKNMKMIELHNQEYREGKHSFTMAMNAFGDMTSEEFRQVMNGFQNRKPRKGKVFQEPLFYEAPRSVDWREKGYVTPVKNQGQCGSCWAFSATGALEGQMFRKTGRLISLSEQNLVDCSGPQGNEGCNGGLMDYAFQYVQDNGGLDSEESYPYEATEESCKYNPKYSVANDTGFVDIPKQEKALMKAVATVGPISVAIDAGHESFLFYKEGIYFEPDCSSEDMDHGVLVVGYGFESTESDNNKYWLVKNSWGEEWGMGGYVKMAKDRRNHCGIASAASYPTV

Consider `N#CC1(NC(=O)[C@@H]2CCCC[C@H]2C(=O)N2CCc3[nH]c4c(F)cccc4c3C2)CC1`, for which the IC50 at Cathepsin K is less than 1 nM; at Procathepsin L, “Not Active”; on Cathepsin S, greater than 4000 nM; on Cathepsin B, greater than 2900 nM. The same compound displayed a logD in series [1] of 3. Further, the intrinsic clearance (microsomal CLint) in [2] came to 55 µL/min/mg; in series [4], 311 µL/min/mg. In series [3], the solubility came out at 470 µM (≈ 192 µg/mL).
Regarding `N#CCNC(=O)[C@@H]1CCCC[C@H]1C(=O)N1CCCCC1`, the half-inhibitory concentration (IC50) at Cathepsin K is 73 nM; on Procathepsin L (read-out: IC50), greater than 100000 nM; at Cathepsin S, 2110 nM; at Cathepsin B it was 8750 nM. This compound yielded a logD in series [1] of 0.9. Also, the intrinsic metabolic clearance (microsomal CLint) is less than 2 µL/min/mg in series [2] and 12 µL/min/mg in series [4]. The same compound showed a solubility in [3] greater than 4900 µM.
In the case of `Cn1c2c(c3c(F)c(F)ccc31)CN(C(=O)[C@@H]1CCCC[C@H]1C(=O)NC1(C#N)CC1)CC2`, the 50% inhibitory concentration (IC50) at Cathepsin K was 3 nM; at Procathepsin L it was “Not Active”; on Cathepsin S it was greater than 4000 nM; on Cathepsin B, greater than 2900 nM. The logD in series [1] was 2.8. Moreover, the results for the microsomal CLint in series [2] and in series [4] were 170 µL/min/mg and greater than 350 µL/min/mg, respectively. Moreover, the solubility in series [3] turned out to be 300 µM (≈ 132 µg/mL).
With `N#Cc1cccc2c3c([nH]c12)CCN(C(=O)[C@@H]1CCCC[C@H]1C(=O)NC1(C#N)CC1)C3`, the IC50 on Cathepsin K is 2 nM; at Procathepsin L, “Not Active”; at Cathepsin S it was greater than 4000 nM; on Cathepsin B, greater than 2900 nM. Besides, in series [1], the log distribution coefficient (logD) worked out at 2.5. For the same compound, the microsomal CLint was determined as 34 µL/min/mg in [2] and 80 µL/min/mg in series [4]. The concentration in solution in series [3] (solubility) was 400 µM (≈ 166 µg/mL).
Take `CS(=O)(=O)c1cccc2c3c([nH]c12)CCN(C(=O)[C@@H]1CCCC[C@H]1C(=O)NC1(C#N)CC1)C3`: the IC50 at Cathepsin K is 17 nM; on Procathepsin L it was “Not Active”; at Cathepsin S, greater than 4000 nM; at Cathepsin B it was greater than 2900 nM. Also, the pH-dependent lipophilicity (logD) in series [1] was found to be 1.7. Further, the values for the microsomal CLint in series [2] and in series [4] were 4 µL/min/mg and 23 µL/min/mg, respectively. This compound returned a solubility in series [3] of 1600 µM (≈ 750 µg/mL).
For `N#CCNC(=O)[C@@H]1CCCC[C@H]1C(=O)N1CCN(c2ccccc2)CC1`, the IC50 is 7 nM on Cathepsin K, greater than 100000 nM on Procathepsin L (read-out: IC50), 1030 nM on Cathepsin S and 455 nM at Cathepsin B. Also, the log distribution coefficient (logD) in series [1] worked out at 1.8. Besides, the intrinsic clearance (microsomal CLint) in series [2] is 7.7 µL/min/mg; in [4], 115 µL/min/mg. In series [3], the solubility amounted to 640 µM (≈ 227 µg/mL).
Consider `N#CC1(NC(=O)[C@@H]2CCCC[C@H]2C(=O)N2CCc3[nH]c4c(OC(F)(F)F)cccc4c3C2)CC1`, for which the IC50 is 2 nM at Cathepsin K, “Not Active” on Procathepsin L, greater than 4000 nM on Cathepsin S and greater than 2900 nM on Cathepsin B. Besides, the log distribution coefficient (logD) in [1] is 4. The microsomal CLint was determined as 19 µL/min/mg in series [2] and 53 µL/min/mg in [4]. Moreover, in [3], the solubility stood at 120 µM (≈ 56.9 µg/mL).
Consider `N#CC1(NC(=O)[C@@H]2CCCC[C@H]2C(=O)N2CCc3[nH]c4cc(F)ccc4c3C2)CC1`, for which the IC50 at Cathepsin K is 4 nM; at Procathepsin L, “Not Active”; at Cathepsin S, greater than 4000 nM; on Cathepsin B, greater than 2900 nM. Besides, the logD in series [1] turned out to be 3. Besides, the intrinsic clearance (microsomal CLint) in series [2] is 36 µL/min/mg; in series [4], 89 µL/min/mg. The compound further yielded a solubility in [3] of 540 µM (≈ 221 µg/mL).
For the compound `Cc1cccc2c3c([nH]c12)CCN(C(=O)[C@@H]1CCCC[C@H]1C(=O)NC1(C#N)CC1)C3`, the concentration for half-maximal inhibition (IC50) was 3 nM at Cathepsin K, “Not Active” at Procathepsin L, greater than 4000 nM on Cathepsin S and greater than 2900 nM at Cathepsin B. The same compound returned a log distribution coefficient (logD) in [1] of 3. The figures for the microsomal CLint in [2] and in series [4] were 25 µL/min/mg and 179 µL/min/mg, respectively. This compound returned a solubility in series [3] of 510 µM (≈ 206 µg/mL).
Take `COc1ccc2[nH]c3c(c2c1)CN(C(=O)[C@@H]1CCCC[C@H]1C(=O)NC1(C#N)CC1)CC3`: the values for the IC50 result on Procathepsin L, on Cathepsin S and on Cathepsin B were “Not Active”, greater than 4000 nM and greater than 2900 nM, respectively. In addition, the logD in [1] is 2.4. In addition, in series [2], the intrinsic metabolic clearance (microsomal CLint) was 29 µL/min/mg. The solubility in [3] amounted to 822 µM (≈ 346 µg/mL). Besides, the hepatocyte CLint in series [5] was determined as 20 µL/min/1e6 cells.
For the compound `CS(=O)(=O)c1ccc2c3c([nH]c2c1)CCN(C(=O)[C@@H]1CCCC[C@H]1C(=O)NC1(C#N)CC1)C3`, the IC50 on Cathepsin K was 34 nM; at Procathepsin L it was “Not Active”; at Cathepsin S, greater than 4000 nM; at Cathepsin B, greater than 2900 nM. For the same compound, the logD in series [1] is 1.5. Besides, the microsomal CLint in [2] was less than 2 µL/min/mg; in series [4] it was 7.2 µL/min/mg. The compound further came in with a solubility in series [3] of 902 µM (≈ 423 µg/mL).
In the case of `N#CC1(NC(=O)[C@@H]2CCCC[C@H]2C(=O)N2CCc3[nH]c4c(C(F)(F)F)cccc4c3C2)CC1`, the IC50 at Cathepsin K is 5 nM; on Procathepsin L, “Not Active”; on Cathepsin S, greater than 4000 nM; at Cathepsin B it was greater than 2900 nM. Also, in series [1], the log distribution coefficient (logD) was 3.8. In addition, the results for the microsomal CLint in series [2] and in [4] were 26 µL/min/mg and 116 µL/min/mg, respectively. Besides, the solubility in series [3] stood at 150 µM (≈ 68.8 µg/mL).
`CC(C)(C)[C@@H](C#N)NC(=O)[C@@H]1CCCC[C@H]1C(=O)N1CCc2[nH]c3ccc(F)cc3c2C1`: the IC50 on Cathepsin K is 785 nM; on Procathepsin L (read-out: IC50), greater than 100000 nM; at Cathepsin S it was greater than 100000 nM; at Cathepsin B it was 31200 nM. Further, the log distribution coefficient (logD) in series [1] was greater than 4.1. In addition, the intrinsic metabolic clearance (microsomal CLint) in series [2] came out at 99 µL/min/mg; in series [4] it was 195 µL/min/mg. The same compound showed a solubility in series [3] of 74 µM (≈ 32.5 µg/mL).
For `CS(=O)(=O)c1ccc2[nH]c3c(c2c1)CN(C(=O)[C@@H]1CCCC[C@H]1C(=O)NC1(C#N)CC1)CC3`, the values for the IC50 result at Procathepsin L, on Cathepsin S and on Cathepsin B were “Not Active”, greater than 4000 nM and greater than 2900 nM, respectively. Further, in [2], the microsomal CLint amounted to 14 µL/min/mg. Further, the concentration in solution in [3] (solubility) came to 193 µM (≈ 90.4 µg/mL). Further, the hepatocyte CLint in [5] amounted to 3.5 µL/min/1e6 cells.
As for `CN1CCN(C(=O)[C@@H]2CCCC[C@H]2C(=O)NCC#N)CC1`, the IC50 at Cathepsin K is 37 nM; at Procathepsin L (read-out: IC50) it was greater than 40000 nM; at Cathepsin S it was 2070 nM; on Cathepsin B, 7630 nM. This compound yielded a logD in series [1] of -0.1. Besides, the microsomal CLint in series [2] was found to be 7.9 µL/min/mg. In addition, in [3], the solubility stood at 3560 µM (≈ 1040 µg/mL). For the same compound, the hepatocyte CLint in [5] was less than 2 µL/min/1e6 cells.
On to `N#CC1(NC(=O)[C@@H]2CCCC[C@H]2C(=O)N2CCc3[nH]c4cccc(F)c4c3C2)CC1`, for which the concentration for half-maximal inhibition (IC50) was 10 nM on Cathepsin K, “Not Active” on Procathepsin L, greater than 4000 nM at Cathepsin S and greater than 2900 nM on Cathepsin B. This compound showed a logD in series [1] of 3.2. Further, the microsomal CLint came to 57 µL/min/mg in [2] and 322 µL/min/mg in [4]. In addition, the solubility in series [3] came to 128 µM (≈ 52.3 µg/mL).
For the compound `C[C@H](C#N)NC(=O)[C@@H]1CCCC[C@H]1C(=O)N1CCc2[nH]c3ccc(F)cc3c2C1`, the half-maximal inhibitory concentration (IC50) was 16.2 nM on Cathepsin K, greater than 100000 nM on Procathepsin L (read-out: IC50), greater than 100000 nM at Cathepsin S and 44900 nM at Cathepsin B. This compound displayed a pH-dependent lipophilicity (logD) in series [1] of 3.1. Moreover, the intrinsic clearance (microsomal CLint) in series [2] is 12 µL/min/mg; in series [4] it was greater than 250 µL/min/mg. Besides, in series [3], the solubility worked out at 460 µM (≈ 182 µg/mL).
